Converted amounts (≈) assume the structure as drawn. The source made the active and inactive calls. The calls are words filed in the database; no cut-off is given here. Non-standard residues stand in square brackets, D forms with d. Residues, ends and D or L forms follow the SMILES beside them. ξ: configuration not given here. *: point of attachment. Hexanoyl(4ξ-Me) = CCC(C)CCC(=O)*; dDab = NCC[C@@H](N)C(=O)O; Dab = NCC[C@H](N)C(=O)O

Experiment [1] concerns Staphylococcus aureus. Description: Bactericidal activity against Staphylococcus aureus at 1 to 2 times MIC after 6 hrs by time-kill assay. The class given is functional, organism-based. The essentials:
(§1)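 Time-kill assay. Overnight culture diluted in LB to mid-log phase, 10^5–10^8 CFU/mL; 100 μL added to 10 mL peptide in LB at 1×, 2×, 4× and 20× MIC. Incubated with shaking at 100 rpm, at 28 °C (Ea1501, Psa) or 37 °C (E. coli, P. aeruginosa, S. aureus). Samples at 0, 0.5, 1, 3, 6, 9 and 24 h serially diluted in 0.9% saline and plated; colonies counted after 24 h. Run in duplicate. Bactericidal means ≥2-log10 CFU/mL drop versus the no-antibiotic control.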

The subject of experiment [2] is Erwinia amylovora. As to the kind of experiment: Antimicrobial activity against streptomycin-resistant Erwinia amylovora after 24 hrs by spectrophotometry. The class given is functional. The method in brief: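 Broth microdilution in Luria broth; overnight culture grown at 28 °C, adjusted to OD600 0.6, mixed 1:1 with a dilution series of peptide prepared in LB containing 0.5% acetic acid. Three replicates per concentration.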

For experiment [3], the system named is Staphylococcus aureus. Description: Bactericidal activity against Staphylococcus aureus at 4 to 20 times MIC after 24 hrs by time-kill assay. The class given is functional, organism-based. The method in brief:
as §1

Experiment [4] has as its system Pseudomonas syringae. As to the kind of experiment: Inhibition of Pseudomonas syringae pv. actinidiae 16027 biofilm formation at 5 uM after 48 hrs. The format is functional. The essentials: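 Psa16027 overnight culture (OD600 0.3) grown at 28 °C in LB. 50 μL peptide in LB (1–100 μM) plus 50 μL diluted culture, triplicates, incubated 48 h at 28 °C at 50 rpm. Wells stained with 1% crystal violet for 5 min and washed; stain solubilized in 96% ethanol and A560 read as biofilm mass. For imaging, 12-well plates were used and stained biofilms viewed at 400×.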

For experiment [5], the system named is Escherichia coli. As to the kind of experiment: Bactericidal activity against Escherichia coli assessed as reduction in bacterial count at 2 to 4 times MIC up to 9 hrs by time-kill assay relative to control. The class given is functional. The method in brief:
as §1

The subject of experiment [6] is Pseudomonas syringae. Description: Bactericidal activity against Pseudomonas syringae pv. actinidiae 16027 at 1 to 2 times MIC after 9 hrs by time-kill assay. The format is functional, organism-based. The essentials: as §1
Experiment [7] relates to Erwinia amylovora. As to the kind of experiment: Antimicrobial activity against Erwinia amylovora 1501 after 24 hrs by spectrophotometry. The class given is functional. The note with it: Erwinia amylovora, 1501, 24 h. The essentials: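 Broth microdilution in Luria broth. Overnight culture from a single colony, grown at 28 °C (Ea1501, Psa) or 37 °C (E. coli, S. aureus), adjusted to OD600 0.6. Peptide dissolved in LB with 0.5% acetic acid as a dilution series; 50 μL peptide plus 50 μL culture per well, triplicates.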

The subject of experiment [8] is Pseudomonas aeruginosa. Description: Bactericidal activity against Pseudomonas aeruginosa by time-kill assay. The format is functional, organism-based. The method in brief:
as §1

The test system of experiment [9] is Staphylococcus aureus. As to the kind of experiment: Antimicrobial activity against Staphylococcus aureus assessed as complete cell lysis at 2 times MIC […]. The format is functional, organism-based.
For experiment [10], the system named is Staphylococcus aureus. As to the kind of experiment: Bactericidal activity against Staphylococcus aureus at 4 to 20 times MIC after 3 hrs by time-kill assay. The format is functional, organism-based. The essentials:
as §1

Experiment [11] concerns Pseudomonas aeruginosa. As to the kind of experiment: Antimicrobial activity against Pseudomonas aeruginosa assessed as inner membrane permeability at 0.5 to 100 uM measured after 60 min by propidium iodide uptake assay.
Experiment [12] deals with Escherichia coli. Description: Antimicrobial activity against Escherichia coli assessed as perturbed cell membrane at 2 times MIC measured after 24 hrs by scanning electron microscopy. The class given is functional, organism-based. The method in brief: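 Bacteria grown to OD600 0.3 in LB on glass slides for 24 h, then washed with 10 mM sodium phosphate pH 7.4. Treated 20 min with peptide in LB at twice the upper limit of its MIC, washed, and fixed in 4% glutaraldehyde 1 h. Dehydrated through graded ethanol, dried at 60 °C, platinum coated, and imaged by SEM at 10 kV.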

Take `CCC(C)CCC(=O)N[C@H](CCN)C(=O)N[C@@H](CCN)C(=O)N[C@@H](CCN)C(=O)N[C@@H](CC(C)C)C(=O)N[C@H](Cc1ccccc1)C(=O)N[C@@H](CCN)C(=O)N[C@@H](CCN)C(=O)N[C@@H](CC(C)C)C(N)=O` (stereo partly drawn) ({Hexanoyl(4ξ-Me)}-[dDab][Dab][Dab]L[dF][Dab][Dab]L-NH2): the result in experiment [1], in [3], in experiment [6], in experiment [9], in experiment [10] and in experiment [11] was Active. For the same molecule, in experiment [12], the result was Active. Also, the MIC in experiment [2] was 5 µM (≈ 5.02 µg/mL); in experiment [7], 2.5 µM (≈ 2.51 µg/mL). Further, the inhibition result in experiment [4] is “Active”. Besides, the Activity in [5] is >3 deltalog10CFU/ml; in experiment [8] it was “Dose-dependent effect”.

What is called MIC is the lowest concentration that inhibits growth of the organism.
